Measurements as given in ChEMBL document CHEMBL1140424, “Charge dependence of cellular uptake and selective antitumor activity of porphyrazines” (J Med Chem, 2005).

Assays:
A549 [1] = experiment: Decrease in viability of A549 cells at 50 uM for 72 hrs; assay type: cell-based; details: human, a549, 72 h
How it was run: (§1)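 Cells were grown to 70% confluence and treated in the dark with pz (12.5, 25, 50, 100 µM) or DMSO vehicle for 72 h. MTT (200 µg) was added for 5 h at 37 °C, solubilised in DMSO, and absorbance read at 540 nm. Viability is relative to DMSO control. Four plates per experiment, at least three experiments, normalised and averaged (≥12 values per condition).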

WI-38 VA13 [2] = experiment: Decrease in viability of WI-38 VA13 cells at 50 uM for 72 hrs; assay type: cell-based; details: human, wi-38 va13, 72 h; how it was run: as §1
A549 [3] = experiment: Decrease in viability of A549 cells at 25 uM for 72 hrs; assay type: cell-based; details: human, a549, 72 h; how it was run: as §1
WI-38 VA13 [4] = experiment: Percentage growth of WI-38 VA13 cells at 25 uM for 72 hrs; assay type: cell-based; details: human, wi-38 va13, 72 h; how it was run: as §1
WI-38 VA13 [5] = experiment: Percentage increase in growth of WI-38 VA13 cells at 12.5 uM for 72 hrs; assay type: cell-based; details: human, wi-38 va13, 72 h; how it was run: as §1
A549 [6] = experiment: Percentage increase in growth of A549 tumor cells at 12.5 uM for 72 hrs; assay type: cell-based; details: human, a549, 72 h; how it was run: as §1
A549 [7] = experiment: Decrease in viability of A549 cells at 100 uM for 72 hrs; assay type: cell-based; details: human, a549, 72 h; how it was run: as §1
WI-38 VA13 [8] = experiment: Decrease in viability of WI-38 VA13 cells at 100 uM for 72 hrs; assay type: cell-based; details: human, wi-38 va13, 72 h; how it was run: as §1
WI-38 VA13 [9] = experiment: Cytotoxicity against human fibroblast-like cell line of embryonic origin WI-38 VA13 at 12.5 to 100 uM by MTT assay; assay type: functional, cell-based; how it was run: as §1
A549 [10] = experiment: Cytotoxicity against A549 tumor cells at 12.5 to 100 uM by MTT assay; assay type: functional, cell-based; details: Homo sapiens; how it was run: as §1
A549 [11] = experiment: Cellular uptake in A549 cells using false-white single-photon confocal microscopy at 3.1 uM; assay type: ADME, cell-based; details: human, a549, 3.1 µM
How it was run: (§2)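 Cells on glass coverslips grown at 37 °C, 5% CO2 to 60–80% confluence, then treated with pz (50, 25, 12.5, 6.2, 3.1 µM; DMSO stock) in the dark for 24 h. Washed twice with PBS and imaged live in PBS at room temperature. Single-photon excitation at 488 nm, long-pass 505-nm emission filter. Gain set to remove autofluorescence in DMSO-treated controls.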

A549 [12] = experiment: Cellular uptake in A549 cells using false-white single-photon confocal microscopy; assay type: ADME, cell-based; details: human; how it was run: as §2
A549 [13] = experiment: Colocalization experiment with mitotracker green in A549 cells at 100 uM for 24 hrs by false-white two-photon confocal microscopy; details: human, a549, 24 h
A549 [14] = experiment: Colocalization experiment with LysoTracker green in A549 cells at 100 uM for 24 hrs by false-white two-photon confocal microscopy; details: human, a549, 24 h

Activity (WI-38 VA13 [4]) [%]	Activity (WI-38 VA13 [5]) [%]	Activity (A549 [6]) [%]	Activity (A549 [11])	Activity (A549 [12])	Activity (A549 [13])	Activity (A549 [14])	Compound	Activity (A549 [1]) [%]	Activity (WI-38 VA13 [2]) [%]	Activity (A549 [3]) [%]	Activity (A549 [7]) [%]	Activity (WI-38 VA13 [8]) [%]	Activity (WI-38 VA13 [9])	Activity (A549 [10])
10	10	10					CC(C)Oc1ccc(OC(C)C)c2c1-c1nc3nc([nH]c4nc(nc5[nH]c(nc-2n1)c(SCCCC(=O)O)c5SCCCC(=O)O)-c1c(OC(C)C)ccc(OC(C)C)c1-4)C(SCCCC(=O)O)=C3SCCCC(=O)O	80	10	40	80			
							CC(C)Oc1ccc(OC(C)C)c2c1-c1nc3nc([nH]c4nc(nc5[nH]c(nc-2n1)c(SCCOCC[n+]1ccccc1)c5SCCOCC[n+]1ccccc1)-c1c(OC(C)C)ccc(OC(C)C)c1-4)C(SCCOCC[n+]1ccccc1)=C3SCCOCC[n+]1ccccc1	10	20		70	70	Toxic	Toxic
			Active	Active	Active	Not Active	CC(C)Oc1ccc(OC(C)C)c2c1-c1nc3nc(nc4[nH]c(nc5[nH]c(nc-2n1)c(SCCOCCOCCO)c5SCCOCCOCCO)c1c(OC(C)C)ccc(OC(C)C)c41)C(SCCOCCOCCO)=C3SCCOCCOCCO	40					Toxic	Toxic
